The values that follow come from ChEMBL document CHEMBL1146338, “Synthesis and antioxidant activity evaluation of new 7-aryl or 7-heteroarylamino-2,3-dimethylbenzo[b]thiophenes obtained by Buchwald-Hartwig C-N cross-coupling” (Bioorg Med Chem, 2007).

Experiment [1] relates to Radical scavenging activity. The experiment is described as follows: Antioxidant activity assessed as DPPH radical scavenging activity at 0.0156 g/L. The experiment is classed as functional. Put shortly:
(§1)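 Compound in methanol (0.3 mL, various concentrations) mixed with methanolic DPPH ([…] stock, 2.7 mL), shaken and held 60 min in the dark. Absorbance read at 517 nm. %RSA = [(ADPPH − AS)/ADPPH] × 100. Means of three independent samples. EC50 (50% scavenging) taken from the plot of %RSA against concentration; BHA and BHT as standards.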

Experiment [2] is described as follows: Antioxidant activity assessed as inhibition of lipid peroxidation after 2 hrs by beta carotene bleaching method. The experiment is classed as functional. Put shortly:
(§2)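 β-Carotene linoleate emulsion (β-carotene dissolved in chloroform) incubated with compound at 50 C in a water bath. A470 read at time zero, then every 20 min until the control lost colour; a blank without β-carotene was subtracted. Activity = (β-carotene after 2 h / initial β-carotene) × 100. Triplicate means; EC50 taken from the activity % versus concentration plot.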

For experiment [3], the system named is Erythrocyte. The experiment is described as follows: Inhibition of AAPH-induced ram erythrocyte hemolysis. The experiment is classed as functional, cell-based. To be noted: Ovis aries. Put shortly:
(§3)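 Erythrocytes from a male ram (churra galega transmontana) washed three times in 10 mM PBS pH 7.4. A 20% suspension combined with 200 mM AAPH in PBS and methanolic compound at different concentrations, shaken gently 3 h at 37 C. Diluted with PBS, centrifuged, supernatant A540 read. % inhibition set against the AAPH control without compound. Triplicate means; EC50 from the plot; L-ascorbic acid as standard.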

Experiment [4] relates to Radical scavenging activity. Put plainly: Antioxidant activity assessed as DPPH radical scavenging activity. The experiment is classed as functional. Put shortly: as §1
On the technique in general: DPPH is a stable violet radical that fades when it is reduced.

The nature of experiment [5]: Antioxidant activity assessed as inhibition of lipid peroxidation at 0.0625 g/L after 2 hrs by beta carotene bleaching method. The experiment is classed as functional. Put shortly: as §2
The subject of experiment [6] is Radical scavenging activity. The experiment is described as follows: Antioxidant activity assessed as DPPH radical scavenging activity at 0.0312 g/L. The experiment is classed as functional. Put shortly:
as §1

The subject of experiment [7] is Radical scavenging activity. Put plainly: Antioxidant activity assessed as DPPH radical scavenging activity at 0.0625 g/L. The experiment is classed as functional. Put shortly: as §1
Experiment [8] has as its system Erythrocyte. Put plainly: Inhibition of AAPH-induced ram erythrocyte hemolysis at 0.125 g/L. The experiment is classed as functional. To be noted: Ovis aries. Put shortly: as §3
The test system of experiment [9] is Radical scavenging activity. The experiment is described as follows: Antioxidant activity assessed as DPPH radical scavenging activity at 0.125 g/L. The experiment is classed as functional. Put shortly: as §1
In experiment [10] the test system is Erythrocyte. Put plainly: Inhibition of AAPH-induced ram erythrocyte hemolysis at 0.250 g/L. The experiment is classed as functional. The settings on record: Ovis aries. Put shortly:
as §3

Experiment [11] is described as follows: Antioxidant activity assessed as inhibition of lipid peroxidation at 0.250 g/L after 2 hrs by beta carotene bleaching method. The experiment is classed as functional. Put shortly:
as §2

The subject of experiment [12] is Erythrocyte. The experiment is described as follows: Inhibition of AAPH-induced ram erythrocyte hemolysis at 0.0625 g/L. The experiment is classed as functional. To be noted: Ovis aries. Put shortly:
as §3

The nature of experiment [13]: Antioxidant activity assessed as reduction of ferric cyanide complex by reducing power assay. The experiment is classed as functional. Put shortly: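 Oyaizu method: methanolic compound at various concentrations mixed with sodium phosphate buffer (200 mmol/L, pH 6.6) and 1% potassium ferricyanide, held 20 min at 50 C. 10% TCA added, then centrifuged. Supernatant diluted with water, 0.1% FeCl3 added, A700 read. Triplicate means; EC50 = concentration giving absorbance 0.5, from the A700 versus concentration plot. Standards: BHA, BHT, ascorbic acid.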

Experiment [14] can be described thus: Antioxidant activity assessed as inhibition of lipid peroxidation at 0.0312 g/L after 2 hrs by beta carotene bleaching method. The experiment is classed as functional. Put shortly:
as §2

Experiment [15] is described as follows: Antioxidant activity assessed as inhibition of lipid peroxidation at 0.0156 g/L after 2 hrs by beta carotene bleaching method. The experiment is classed as functional. Put shortly: as §2
Experiment [16] has as its system Erythrocyte. Put plainly: Inhibition of AAPH-induced ram erythrocyte hemolysis at 0.0312 g/L. The experiment is classed as functional. To be noted: Ovis aries. Put shortly: as §3
Experiment [17] can be described thus: Antioxidant activity assessed as inhibition of lipid peroxidation at 0.125 g/L after 2 hrs by beta carotene bleaching method. The experiment is classed as functional. Put shortly:
as §2

Experiment [18] concerns Erythrocyte. Put plainly: Inhibition of AAPH-induced ram erythrocyte hemolysis at 0.0156 g/L. The experiment is classed as functional. The settings on record: Ovis aries. Put shortly:
as §3

Experiment [19] relates to Radical scavenging activity. The experiment is described as follows: Antioxidant activity assessed as DPPH radical scavenging activity at 0.250 g/L. The experiment is classed as functional. Put shortly:
as §1

Experiment [20] can be described thus: Antioxidant activity assessed as inhibition of lipid peroxidation at 2 g/L after 2 hrs by beta carotene bleaching method. The experiment is classed as functional. Put shortly:
as §2

In experiment [21] the test system is Erythrocyte. Put plainly: Inhibition of AAPH-induced ram erythrocyte hemolysis at 1 g/L. The experiment is classed as functional. To be noted: Ovis aries. Put shortly: as §3

Structures are written as SMILES. Converted amounts (≈) assume the structure as drawn.

In general, EC50 refers to the concentration that produces a half-maximal response. As usually defined, the inhibition is how much of the control response was suppressed. In the case of `Cc1sc2c(Nc3ccccn3)cccc2c1C`, the Activity in experiment [1] is 0.4%; in experiment [6] it was 2.6%; in experiment [7], 4.9%; in experiment [9], 8.8%; in experiment [19], 9%. The EC50 in experiment [2] was greater than 250 µg/mL; in experiment [3] it was 51.4 µg/mL (≈ 202 µM); in experiment [4], greater than 250 µg/mL; in [13] it was greater than 250 µg/mL. Further, the inhibition in experiment [5] amounted to 45.8%; in experiment [11] it was 47.2%; in [14], 42.9%; in experiment [15] it was 40.7%; in experiment [17], 45.9%. Besides, 125 µg/mL produced 64.6% inhibition in experiment [8]. In addition, the inhibition at 250 µg/mL in experiment [10] stood at 69.5%. In addition, the inhibition at 62.5 µg/mL in [12] stood at 53%. The inhibition at 31.2 µg/mL in experiment [16] was found to be 44.5%. Besides, the inhibition at 15.6 µg/mL in experiment [18] was determined as 38.4%.

For the molecule `COc1ccc(Nc2cccc3c(C)c(C)sc23)cc1`, the Activity in experiment [1] worked out at 55.8%; in [6] it was 85.8%; in experiment [7] it was 88.4%; in experiment [9], 91.1%; in [19], 93.3%. The EC50 in [2] came to 8.45 µg/mL (≈ 29.8 µM); in experiment [3], 21.4 µg/mL (≈ 75.5 µM); in experiment [4], 14 µg/mL (≈ 49.4 µM); in experiment [13], 21.6 µg/mL (≈ 76.2 µM). Moreover, the inhibition in experiment [5] worked out at 99.7%; in experiment [11] it was 100%; in experiment [14], 96.8%; in experiment [15], 92.3%; in [17] it was 100%. For the same molecule, the inhibition at 125 µg/mL in experiment [8] turned out to be 65.9%. The molecule also yielded an inhibition at 250 µg/mL in experiment [10] of 66.7%. Moreover, 62.5 µg/mL produced 65.1% inhibition in experiment [12]. For the same molecule, in experiment [16], 31.2 µg/mL produced 61.2% inhibition. The molecule also returned an inhibition at 15.6 µg/mL in [18] of 43.4%.

For the molecule `CC(C)(C)c1cc(O)ccc1O`, the inhibition in experiment [20] was 82.2%.

`COc1ccc(Nc2cccc3c(C)c(C)sc23)cc1OC`: the Activity was found to be 47.3% in experiment [1]; 72.4% in experiment [6]; 86.9% in [7]; 92.1% in experiment [9]; 94.7% in experiment [19]. The EC50 in experiment [2] turned out to be 8.73 µg/mL (≈ 27.9 µM); in [3], 18.9 µg/mL (≈ 60.3 µM); in experiment [4], 17.3 µg/mL (≈ 55.2 µM); in experiment [13], 22.7 µg/mL (≈ 72.4 µM). Further, the inhibition in [5] stood at 100%; in experiment [11], 100%; in [14] it was 91.4%; in experiment [15], 89.3%; in [17] it was 100%. For the same molecule, in [8], the inhibition at 125 µg/mL was determined as 62.1%. This molecule gave an inhibition at 250 µg/mL in experiment [10] of 62.9%. For the same molecule, testing at 62.5 µg/mL in experiment [12] gave an inhibition of 61.2%. In addition, in [16], testing at 31.2 µg/mL gave an inhibition of 58.3%. In experiment [18], this molecule yielded an inhibition at 15.6 µg/mL of 47.8%.

Consider `O=C1O[C@H]([C@@H](O)CO)C(O)=C1O` [ASCORBIC ACID], for which the inhibition at 1000 µg/mL in [21] is 94.6%.

For `Cc1sc2c(Nc3ccc(C#N)cc3)cccc2c1C`, the Activity was found to be 0% in experiment [1]; 0% in experiment [6]; 0% in experiment [7]; 0.5% in [9]; 3.1% in [19]. Besides, the EC50 in [2] is 16 µg/mL (≈ 57.5 µM); in experiment [3], 18 µg/mL (≈ 64.7 µM); in experiment [4], greater than 250 µg/mL; in [13], greater than 250 µg/mL. The inhibition in [5] is 69%; in experiment [11], 79.6%; in experiment [14], 67.3%; in experiment [15], 49.6%; in experiment [17], 71%. In [8], this molecule yielded an inhibition at 125 µg/mL of 62.6%. This molecule also returned an inhibition at 250 µg/mL in [10] of 66.4%. Further, 62.5 µg/mL produced 62.1% inhibition in [12]. Also, 31.2 µg/mL produced 59.4% inhibition in experiment [16]. Further, in experiment [18], the inhibition at 15.6 µg/mL is 48.3%.

For `COc1cccc(Nc2cccc3c(C)c(C)sc23)c1`, the Activity in [1] worked out at 7.9%; in experiment [6], 13.4%; in experiment [7], 13.5%; in [9], 22.2%; in [19], 28.4%. Moreover, the EC50 in experiment [2] was 13.7 µg/mL (≈ 48.3 µM); in [3] it was 44.2 µg/mL (≈ 156 µM); in experiment [4], greater than 250 µg/mL; in experiment [13], 98.7 µg/mL (≈ 348 µM). In addition, the inhibition in experiment [5] amounted to 68.9%; in experiment [11], 84.8%; in experiment [14], 62.9%; in experiment [15], 56.8%; in [17], 82.6%. This molecule had an inhibition at 125 µg/mL in [8] of 63.1%. Besides, at 250 µg/mL the inhibition in [10] was 66.7%. Further, in [12], at 62.5 µg/mL the inhibition was 58%. The same molecule returned an inhibition at 31.2 µg/mL in [16] of 44.3%. The molecule further had an inhibition at 15.6 µg/mL in [18] of 40.3%.

`Cc1sc2c(Nc3cccnc3)cccc2c1C`: the Activity turned out to be 2.5% in experiment [1]; 2.8% in [6]; 5.5% in [7]; 9% in experiment [9]; 15.5% in experiment [19]. In addition, the EC50 in [2] was 17.3 µg/mL (≈ 68 µM); in [3], 24.1 µg/mL (≈ 94.7 µM); in experiment [4] it was greater than 250 µg/mL; in experiment [13], greater than 250 µg/mL. The inhibition in experiment [5] came to 70.9%; in [11], 86.2%; in experiment [14], 65.4%; in [15], 48.1%; in experiment [17], 76.1%. The molecule also yielded an inhibition at 125 µg/mL in experiment [8] of 69.3%. In addition, 250 µg/mL produced 74.1% inhibition in experiment [10]. In experiment [12], at 62.5 µg/mL the inhibition was 66.9%. Moreover, the inhibition at 31.2 µg/mL in [16] was determined as 56.8%. The inhibition at 15.6 µg/mL in [18] is 41.8%.
